# Screening data deposited in PubChem by Broad Institute.
# FN deposit inh: fibronectin deposition inhibition | 350,000 tested, 0.086% active | AH1F fibroblasts, Alexa488-fibronectin deposition fluorescence, overnight | inhibition, % at 12.6 µM;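 active = mean inhibition across replicates of 30% or more, regardless of how many single replicates reach that level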;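 note: positive control wells lacked labelled fibronectin entirely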
#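 Measured by – fluorescence 485/525 nm · System – AH1F fibroblast monolayer, labelled fibronectin deposition · Amount – 10000 cells per well · Buffer or medium – serum-reduced DMEM (2% serum) · Doses – single dose, pinned · Also added – fluorescent fibronectin at 24 nM final · Schedule – 1 h cell attachment, overnight exposure to compound and label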
# AF4-AF9 inh: inhibitors of human MLL-AF4/AF9 interaction | P42568 | inhibition, % at 10 µM | 350,000 tested, 0.47% active | AlphaScreen, biotin-AF4 peptide binding to FLAG-AF9;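 active = every replicate reaching a set inhibition limit, whatever the replicate mean, cut at about 25% in these data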;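 note: 0% = plate neutral control median and 100% = total signal loss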
# SIRT5 block: sirtuin-5 (human) deacylase inhibition. Purified SirT5, succinyl-peptide AMC, trypsin-coupled fluorescence. Q9NXA8. 330,000 tested, 1.1% active. inhibition, % at 15 µM. AID 652115; in the data active = inhibition above about 15%
# ERp5 inh: blocks human ERp5 reductase activity on insulin; Q15084; ERp5 insulin aggregation, absorbance 650 nm, 90 min; inhibition, % at 9.99 µM; 350,000 tested, 0.05% active; AID 651711;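 active = mean replicate inhibition above about 25%, with every replicate also reaching it, limit read from the data, passing the limit was not always enough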
# Target sequence (Q15084 whole entry, looked up): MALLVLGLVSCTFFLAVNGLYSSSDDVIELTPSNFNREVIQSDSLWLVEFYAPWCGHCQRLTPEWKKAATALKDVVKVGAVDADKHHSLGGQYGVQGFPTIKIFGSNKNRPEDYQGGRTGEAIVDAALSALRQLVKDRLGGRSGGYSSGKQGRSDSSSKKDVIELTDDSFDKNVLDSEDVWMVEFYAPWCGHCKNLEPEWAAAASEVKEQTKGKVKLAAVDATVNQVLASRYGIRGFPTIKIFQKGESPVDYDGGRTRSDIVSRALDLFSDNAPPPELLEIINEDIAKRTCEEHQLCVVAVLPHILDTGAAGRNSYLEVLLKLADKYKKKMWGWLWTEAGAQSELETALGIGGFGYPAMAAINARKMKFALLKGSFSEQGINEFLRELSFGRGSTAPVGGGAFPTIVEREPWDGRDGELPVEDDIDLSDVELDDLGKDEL
# PDI turbidity: inhibitors of human protein disulfide isomerase. AID 588391. inhibition, % at 10 µM. PDI insulin aggregation turbidity, A650, 90 min. 350,000 tested, 0.052% active;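 active = mean inhibition across replicates of 30% or more, whatever share of single replicates reach that level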
# Starred values were filed as active, the others as inactive; . = not tested or not shown; + = active, no number. Sampled rows, rich in hits. Any-hit rate of the full collection: about 1.3%.
SMILES,FN deposit inh,AF4-AF9 inh,SIRT5 block,ERp5 inh,PDI turbidity
CNC[C@H]1Oc2ccc(NC(=O)Nc3ccc(F)cc3)cc2CC(=O)N([C@H](C)CO)C[C@@H]1C,-14,0,36*,1,.
CCc1ccc(N(C(=O)CNC(=O)c2ccco2)C(C(=O)NC2CCCC2)c2ccncc2)cc1 (stereo unspecified),-6,3,-2,3,9
COc1ccc(/C=C2\CN(Cc3ccccc3)C/C(=C\c3ccc(OC)c(O)c3)C2=O)cc1O,-2,4,-3,0,54*
Cc1ccc(S(=O)(=O)Nc2ccc3c(c2)C(=O)N([C@H](C)CO)C[C@@H](C)[C@H](CN(C)Cc2ccc(Cl)c(Cl)c2)OCCCC[C@@H](C)O3)cc1,0,-1,6,5,.
O=C(NN=C1CCCCCC1)c1cccs1,3,-1,-4,7,1
CCS(=O)(=O)N1CC2(CN(Cc3ccc(OC)cc3)[C@H](CO)c3c2c2ccc(OC)cc2n3C)C1,.,0,-3,-8,.
CN(CC(=O)Nc1ccc2c(c1)OCO2)S(=O)(=O)c1ccc(F)cc1,4,0,-6,-2,6
N[C@@H](Cc1ccc(O)c(O)c1)C(=O)O,-5,0,15*,7,-5
CN1CCCCCC1=Nc1ccc([N+](=O)[O-])cc1,0,-3,-1,0,-2
CCC(CO)NC(=O)c1ccccc1C(F)(F)F (stereo unspecified),1,5,23*,-2,2
CC(=O)c1ccc(N2CCN(C(=O)Cc3n[nH]c(=O)c4ccccc34)CC2)cc1,5,1,16*,7,2
Cc1ccnc(NS(=O)(=O)c2ccc(N=CC3=C(O)CC(C)(C)CC3=O)cc2)n1,0,.,.,.,-3
O=C(NCCN1CCOCC1)c1ccc(/C=C2\Sc3ccccc3N(Cc3ccccc3F)C2=O)cc1,22,7,2,4,-6
CC(C)(C)CC(C)(C)c1ccc(OCCOCC[N+](C)(C)Cc2ccccc2)cc1,1,51*,-1,6,0
COc1ccc(C#Cc2ccc3c(c2)O[C@H](CN(C)C(=O)Nc2cccc(OC)c2)[C@H](C)CN([C@@H](C)CO)S3(=O)=O)cc1,8,-2,1,-1,.
O=C(Nc1ccnn1C1CCN(C(=O)c2cccc(C(F)(F)F)c2)CC1)C1CC1,7,0,0,6,-2
NCC[C@H]1CC[C@H](NC(=O)CCN2CCCCC2)[C@@H](CO)O1,6,28*,-3,4,.
Cc1ccc(S(=O)(=O)C2(C(=O)N3CCN(c4cc(C)ccc4C)CC3)CC2)cc1,-6,38*,-5,3,21
O=C(C1CCCCC1)N1CCC2CC1c1cc(-c3ccc4c(c3)OCO4)ccc12 (stereo unspecified),-6,2,-2,3,.
CCC(C)[C@H](N)c1cn([C@@H](Cc2cc3ccccc3[nH]2)C(=O)N2CCNCC2)nn1 (stereo partly specified),0,30*,.,2,2
Cn1c(=O)n(C)c2cc(/C=N/N=C3/NC(=O)C(CC(=O)O)S3)ccc21 (stereo unspecified),5,-2,19*,0,5
CN(C)c1ccc(/C=C/c2ccc3ccccc3[n+]2C)cc1,-14,.,.,.,-3
CCN1C(=O)S/C(=C/c2cn(C)c3ccccc23)C1=O,0,7,-2,-5,-6
c1ccc(-c2cn(-c3ccccc3)c3ncnc(NCCCN4CCOCC4)c23)cc1,.,6,.,0,-4
O=C(O)CC1=C(O)C(=O)N(c2ccccc2)C1c1ccc(Cl)cc1 (stereo unspecified),.,.,.,.,-2
CO[C@@H](C(=O)N(C)C[C@H]1OCc2ccccc2-c2ccccc2C(=O)N([C@@H](C)CO)C[C@@H]1C)c1ccccc1,4,-3,19*,-3,.
O=C(O)c1cccc(S(=O)(=O)Nc2cccc3ccccc23)c1,13,-6,2,10,-1
Cc1cccc(-c2nnc3n2N=C(c2ccccc2)CS3)c1,+,.,.,.,0
Cc1nnc(-c2cccc(Br)c2)c2cn(-c3cccc(Br)c3)nc12,-6,.,.,.,3
